{"source": "ChEMBL document CHEMBL4014261", "about": "“Design, Synthesis, and Antimicrobial Evaluation of a Novel Bone-Targeting Bisphosphonate-Ciprofloxacin Conjugate for the Treatment of Osteomyelitis Biofilms” (J Med Chem, 2017)", "key": {"Staphylococcus aureus [1]": {"system": "Staphylococcus aureus", "test": "Antibacterial activity against methicillin-sensitive Staphylococcus aureus isolate 2 planktonic cells after 24 hrs by microdilution assay", "assay_type": "functional", "conditions": "isolate 2, 24 h", "summary_of_the_method": "(§1)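 Planktonic cells at 1 × 10^5 CFU/mL were exposed to compound, and A580 was read at 0 h and after 24 h at 37 °C with shaking. Controls were medium plus microbes, with 1% (v/v) DMSO where the solvent was used. Relative cell number was calculated against the control. Results were confirmed by subculture in fresh medium (48 h, 37 °C) and plating. Conjugate concentrations were expressed as parent-antibiotic equivalents.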"}, "Staphylococcus aureus [2]": {"system": "Staphylococcus aureus", "test": "Antibacterial activity against methicillin-sensitive Staphylococcus aureus isolate 6 planktonic cells after 24 hrs by microdilution assay", "assay_type": "functional", "conditions": "isolate 6, 24 h", "summary_of_the_method": "as §1"}, "Staphylococcus aureus [3]": {"system": "Staphylococcus aureus", "test": "Antibacterial activity against methicillin-resistant Staphylococcus aureus MR4-CIPS planktonic cells after 24 hrs by microdilution assay", "assay_type": "functional", "summary_of_the_method": "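Broth microdilution: 100 µL of 1 × 10^5 CFU/mL inoculum with graded compound concentrations, read at 580 nm before and after 24 h at 37 °C with shaking to prevent biofilm formation. Relative cell number is taken against medium + microbes controls, with 1% DMSO in the ciprofloxacin control. Growth is confirmed by 48 h subculture in fresh medium and by plating. MIC is expressed as parent-antibiotic equivalents.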"}, "Hydroxyapatite": {"system": "Hydroxyapatite", "test": "Binding affinity to Hydroxyapatite at 1.95 to 250 ug/mL up to 24 hrs by spectroscopic analysis", "summary_of_the_method": "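HA spherules (final 10 mg/mL) in TSB were mixed with compound (final 0.24–250 mg/L). Absorbance at 275 nm was read at 0 h and after 24 h at 37 °C with shaking, and relative compound concentration was derived by comparing the two readings.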"}, "Staphylococcus aureus [4]": {"system": "Staphylococcus aureus", "test": "Antibacterial activity against methicillin-sensitive Staphylococcus aureus ATCC 6538 planktonic cells at pH 5 after 24 hrs by microdilution method", "assay_type": "functional", "conditions": "ATCC 6538, 24 h", "summary_of_the_method": "(§2)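 Planktonic ATCC 6538 was tested by microdilution in medium adjusted to pH 5 or pH 7.4 with KOH or HCl, with pH checked by universal indicator. MIC50 was determined at each pH.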"}, "Staphylococcus aureus [5]": {"system": "Staphylococcus aureus", "test": "Ratio of MIC50 for methicillin-sensitive Staphylococcus aureus ATCC 6538 planktonic cells at pH 5 to MIC50 for methicillin-sensitive Staphylococcus aureus ATCC 6538 planktonic cells at pH 7.4", "assay_type": "functional", "summary_of_the_method": "as §2"}, "Staphylococcus aureus [6]": {"system": "Staphylococcus aureus", "test": "Bactericidal activity against methicillin-sensitive Staphylococcus aureus ATCC 6538 planktonic cells assessed as reduction in bacterial growth at 31.25 ug/ml up to 1 hr by time kill assay relative to control", "assay_type": "functional", "parameters": "scale not given: the % may be the effect or the level left", "summary_of_the_method": "(§3)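 Time-kill per CLSI on planktonic cultures, set up as the microdilution assay: 1 × 10^5 CFU/mL, 37 °C with shaking. A580 is read at 0, 1, 2, 4, 8, 16 and 24 h, and growth is expressed relative to untreated medium + microbes control. Concentrations are parent-antibiotic equivalents.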"}, "Staphylococcus aureus [7]": {"system": "Staphylococcus aureus", "test": "Bactericidal activity against methicillin-resistant Staphylococcus aureus MR4-CIPS planktonic cells assessed as reduction in bacterial growth at 7.8 ug/ml after 24 hrs by time kill assay relative to control", "assay_type": "functional", "parameters": "scale not given: the % may be the effect or the level left", "summary_of_the_method": "as §3"}, "Pseudomonas aeruginosa": {"system": "Pseudomonas aeruginosa", "test": "Bactericidal activity against Pseudomonas aeruginosa ATCC 15442 biofilm using polystyrene as substrate assessed as reduction in colony forming units at 0.24 to 125 ug/ml after 24 hrs", "assay_type": "functional", "summary_of_the_method": "(§4)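 Biofilms were started from a 1 McFarland suspension, allowed to adhere 4 h at 37 °C on HA discs or polystyrene well bottoms, then rinsed. They were exposed 24 h at 37 °C to TSB containing 0.24–125 mg/L compound. Cells were detached in 0.5% saponin by 1 min vortexing, serially diluted and plated on Columbia (S. aureus) or MacConkey (P. aeruginosa) agar, 37 °C, 24 h. Read-out was mean CFU/mm² ± SEM; HA area was measured by X-ray tomography.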"}, "Staphylococcus aureus [8]": {"system": "Staphylococcus aureus", "test": "Bactericidal activity against Staphylococcus aureus ATCC 6538 biofilm using hydroxyapatite as substrate assessed as reduction in colony forming units after 24 hrs", "assay_type": "functional", "summary_of_the_method": "as §4"}, "Staphylococcus aureus [9]": {"system": "Staphylococcus aureus", "test": "Antibiofilm activity against Staphylococcus aureus ATCC 6538 assessed as reduction in bacterial adherence to HA at 0.24 to 7.8 ug/ml pretreated with HA for 24 hrs followed by organism inoculation measured after 24 hrs", "assay_type": "functional", "summary_of_the_method": "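HA spherules (final 10 mg/mL) in TSB were preincubated 24 h at 37 °C with shaking with compound (final 0.12–250 mg/L), then pelleted and the supernatant discarded. They were inoculated with 1 mL S. aureus at 10^5 CFU/mL. A580 was read at 0 and 24 h (37 °C, shaking) against controls without spherules and spherules without compound; spherules were also plated for CFU.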"}, "Staphylococcus aureus [10]": {"system": "Staphylococcus aureus", "test": "Antibiofilm activity against Staphylococcus aureus ATCC 6538 assessed as CFU counts at 5 ug/mL pretreated with HA for 24 hrs followed by organism inoculation measured after 24 hrs (reference value: 4.5 x 10^10CFU)", "assay_type": "functional", "summary_of_the_method": "(§5)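 HA discs were soaked 24 h at 37 °C in 2 mL compound solution, with DMSO or phosphate-buffer controls, then rinsed 3× with sterile water. Discs were inoculated with 2 mL of 0.5 McFarland S. aureus ATCC 6538 for biofilm formation. Biofilm CFU were counted after 24 h growth.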"}, "Staphylococcus aureus [11]": {"system": "Staphylococcus aureus", "test": "Antibiofilm activity against Staphylococcus aureus ATCC 6538 assessed as CFU counts at 10 ug/mL pretreated with HA for 24 hrs followed by organism inoculation measured after 24 hrs (reference value: 4.5 x 10^10CFU)", "assay_type": "functional", "summary_of_the_method": "as §5"}, "Staphylococcus aureus [12]": {"system": "Staphylococcus aureus", "test": "Antibiofilm activity against Staphylococcus aureus ATCC 6538 assessed as CFU counts at 25 ug/mL pretreated with HA for 24 hrs followed by organism inoculation measured after 24 hrs (reference value: 4.5 x 10^10CFU)", "assay_type": "functional", "summary_of_the_method": "as §5"}, "[13]": {"system": "Aggregatibacter actinomycetemcomitans", "test": "Antibiofilm activity against Aggregatibacter actinomycetemcomitans D7S-5 using hydroxyapatite as substrate at >15 ug/mL after 24 hrs", "assay_type": "functional"}, "[14]": {"system": "Aggregatibacter actinomycetemcomitans", "test": "Antibiofilm activity against Aggregatibacter actinomycetemcomitans infected in jawbone peri-implant osteomyelitis Sprague-Dawley rat model assessed as reduction in bacterial count in bone at 10 mg/kg, ip single dose measured after 1 week post pharmacotherapy", "assay_type": "functional", "parameters": "scale not given: the % may be the effect or the level left", "summary_of_the_method": "(§6)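 Rats carried two titanium implants each, preinoculated with A. actinomycetemcomitans D7S-1 biofilm (10^9 CFU), placed bilaterally in palatal bone. One week after surgery, randomized groups received i.p. doses in sterile saline; the negative control was endotoxin-free saline. One week after treatment, 1 cm² peri-implant tissue and bone were homogenized in 0.5% saponin, serially diluted 10-fold and spread-plated on modified TSB (37 °C, 5% CO2, 48 h). Read-out was CFU/g and mean log10 reduction; analysts were blinded.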"}, "[15]": {"system": "Aggregatibacter actinomycetemcomitans", "test": "Antibiofilm activity against Aggregatibacter actinomycetemcomitans infected in jawbone peri-implant osteomyelitis Sprague-Dawley rat model assessed as reduction in bacterial count in bone at 0.1 to 1 mg/kg, ip single dose measured after 1 week post pharmacotherapy", "assay_type": "functional, organism-based", "summary_of_the_method": "as §6"}, "Rattus norvegicus": {"system": "Rattus norvegicus", "test": "Toxicity in jawbone peri-implant osteomyelitis Sprague-Dawley rat model infected with Aggregatibacter actinomycetemcomitans assessed as signs of gross tolerability at 0.3 mg/kg, ip administered 3 times per week measured after 1 week post pharmacotherapy", "assay_type": "organism-based", "conditions": "in vivo, 168 h", "summary_of_the_method": "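Rats bearing infected palatal implants received i.p. dosing in sterile saline. They were observed during therapy for cutaneous injection-site reactions, inflammation and gross tolerability issues, and were euthanized one week after pharmacotherapy.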"}}, "note": "Active and inactive are the calls of the source. The calls are words filed in the database; no cut-off is given here."}
{"smiles": "O=C(O)c1cn(C2CC2)c2cc(N3CCN(C(=O)Oc4ccc(CC(P(=O)(O)O)P(=O)(O)O)cc4)CC3)c(F)cc2c1=O", "values": [{"measurement": "MIC", "setting": "Staphylococcus aureus [1]", "result": 0.49, "unit": "µg/mL"}, {"measurement": "MIC", "setting": "Staphylococcus aureus [2]", "result": 7.8, "unit": "µg/mL"}, {"measurement": "MIC", "setting": "Staphylococcus aureus [3]", "result": 15.6, "unit": "µg/mL"}, {"measurement": "Activity", "setting": "Hydroxyapatite", "result": "Active"}, {"measurement": "MIC50", "setting": "Staphylococcus aureus [4]", "result": 7.81, "unit": "µg/mL"}, {"measurement": "MIC90", "setting": "Staphylococcus aureus [4]", "result": 31.2, "unit": "µg/mL"}, {"measurement": "Ratio", "setting": "Staphylococcus aureus [5]", "result": 0.5}, {"measurement": "Activity", "setting": "Staphylococcus aureus [6]", "result": 100, "unit": "%"}, {"measurement": "Activity", "setting": "Staphylococcus aureus [7]", "result": 50, "unit": "%"}, {"measurement": "Activity", "setting": "Pseudomonas aeruginosa", "result": "inactive"}, {"measurement": "MBIC50", "setting": "Staphylococcus aureus [8]", "result": 16, "unit": "µg/mL"}, {"measurement": "MBIC90", "setting": "Staphylococcus aureus [8]", "result": 100, "unit": "µg/mL"}, {"measurement": "Activity", "setting": "Staphylococcus aureus [9]", "result": "Active"}, {"measurement": "Activity", "setting": "Staphylococcus aureus [10]", "result": 3.3, "unit": "×10⁹ CFU"}, {"measurement": "Activity", "setting": "Staphylococcus aureus [11]", "result": "Active"}, {"measurement": "Activity", "setting": "Staphylococcus aureus [12]", "result": "Active"}, {"measurement": "Activity", "setting": "[13]", "result": "Active"}, {"measurement": "Activity", "setting": "[14]", "result": 99, "unit": "%"}, {"measurement": "Activity", "setting": "[15]", "result": "Active"}, {"measurement": "Activity", "setting": "Rattus norvegicus", "result": "Non-Toxic"}]}
